Experimental data published in ChEMBL document CHEMBL3351301, “Synthesis of triazole Schiff bases: novel inhibitors of nucleotide pyrophosphatase/phosphodiesterase-1” (Bioorg Med Chem, 2014).
The source made the active and inactive calls. The rule behind the calls is not given here.

Assays:
[1] = Inhibition of snake venom NPP1 using bis(p-nitrophenyl)phosphate preincubated for 30 mins by spectrophotometry; design: species or system Serpentes
Method in brief: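 Snake venom PDE1/NPP1 at 7.42 × 10^-4 units, dissolved in cold deionized water. Assay in 33 mM Tris-HCl pH 8.8 with 30 mM magnesium acetate cofactor. Preincubated 30 min at 37 °C, then started with 0.33 mM bis(p-nitrophenyl)phosphate (total). p-Nitrophenol release read at 410 nm. Initial rates taken as Vmax/min and % inhibition calculated against control. Triplicates; IC50 derived by enzyme-kinetics fitting.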

[2] = Cytotoxicity against human PC3 cells; format: functional, cell-based; settings: PC-3
[3] = target: Carbonic anhydrase (Homo sapiens) (UniProt P00918+P43166+P00915+P07451+P23280+O43570+Q9ULX7+Q16790+P22748+Q8N1Q1+Q9Y2D0+P35218); experiment: Inhibition of carbonic anhydrase (unknown origin); format: protein assay

Compound	IC50 [1]	IC50 [2] [µM]	IC50 ([1]; read-out: IC50) [µM]	inhibition [3]
COc1cccc(/C=N/n2cnnc2)c1O	Not Active	> 30		
COc1ccc(/C=N/n2cnnc2)cc1	Not Active	> 30		
Brc1ccc(/C=N/n2cnnc2)cc1		> 30	823	
Cc1ccc(O)c(/C=N/c2nnc[nH]2)c1	Not Active	> 30		
Oc1c(Cl)cc(Cl)cc1/C=N/c1nc[nH]n1	Not Active	> 30		
CCOc1ccc(/C=N/c2nnc[nH]2)c(O)c1	Not Active	> 30		
COc1ccc(/C=N/c2nnc[nH]2)cc1OC	Not Active	> 30		
COc1ccc(/C=N/n2cnnc2)cc1OC	Not Active	> 30		
Oc1ccccc1/C=N/n1cnnc1	Not Active	> 30		
Oc1ccc(Br)cc1/C=N/n1cnnc1		> 30	405	
COc1cccc(/C=N/c2nnc[nH]2)c1O	Not Active	> 30		
Oc1ccccc1/C=N/c1nnc[nH]1	Not Active	> 30		
CCOc1ccc(/C=N/n2cnnc2)cc1	Not Active	> 30		
O=C(O)CN(CCN(CC(=O)O)CC(=O)O)CC(=O)O [EDETIC ACID]			278	
CCOc1cccc(/C=N/n2cnnc2)c1O	Not Active	> 30		
O=[N+]([O-])c1ccc(/C=N/c2nnc[nH]2)cc1	Not Active	> 30		
Oc1ccc(Cl)cc1/C=N/n1cnnc1		> 30	251	inactive
Oc1cccc(/C=N/n2cnnc2)c1	Not Active	> 30		
Oc1cccc(/C=N/n2cnnc2)c1O		> 30	153	inactive
Oc1cc(O)c(/C=N/n2cnnc2)c(O)c1		> 30	1160	
Clc1ccc(/C=N/c2nnc[nH]2)c(Cl)c1	Not Active	> 30		
CSc1ccc(/C=N/n2cnnc2)cc1	Not Active	> 30		
CSc1ccc(/C=N/c2nnc[nH]2)cc1	Not Active	> 30		
Oc1c(Br)cc(Br)cc1/C=N/c1nnc[nH]1	Not Active	> 30		
Oc1ccc(/C=N/n2cnnc2)cc1	Not Active	> 30		
CN(C)c1ccc(/C=N/c2nnc[nH]2)cc1		> 30	132	inactive
